# Calls of active or inactive are those of the source. The rule behind the calls is not given here.
# Legend:
# UMSCC14A [1] = assay: Cytotoxicity against human UMSCC14A cells at 1.25 to 80 uM up to 48 hrs by ATP-based luminescent proliferation assay; assay type: functional, cell-based
# Procedure, shortened: (§1)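 Floor-of-mouth OSCC lines (UMSCC1, UMSCC14A) and nonmalignant primary human epidermal keratinocytes were treated at 1.25–80 μM for 24 and 48 h. Growth was measured by ATP-based luminescent proliferation assay, and OSCC vs keratinocytes was compared by two-way ANOVA.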
# [2] = Cytotoxicity against human HEK cells at 1.25 to 80 uM after 24 hrs by ATP-based luminescent proliferation assay; assay type: cell-based; procedure, shortened: as §1
# UMSCC1 [3] = assay: Cytotoxicity against human UMSCC1 cells at 1.25 to 80 uM up to 48 hrs by ATP-based luminescent proliferation assay; assay type: functional, cell-based; procedure, shortened: as §1
# [4] = Cytotoxicity against human HEK cells at 1.25 to 80 uM after 48 hrs by ATP-based luminescent proliferation assay; assay type: cell-based; procedure, shortened: as §1
# [5] = Activation of unfolded protein response in human UMSC23 cells assessed as increase of ATF3 expression at 40 uM after 6 to 12 hrs by qRT-PCR analysis; assay type: functional, cell-based
# UMSCC14A [6] = assay: Activation of unfolded protein response in human UMSCC14A cells assessed as increase of spliced XBP1 expression at 40 uM after 6 to 12 hrs by qRT-PCR analysis; assay type: functional, cell-based
# MEF [7] = assay: Activation of unfolded protein response in Atf4-deficient mouse MEF assessed as effect on Trb3 expression at 40 uM after 6 hrs by qRT-PCR analysis; assay type: functional, cell-based
# Procedure, shortened: (§2)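 Atf4-null murine embryonic fibroblasts and wildtype littermate controls were exposed to 40 μM for 6 h, with 2.5 μg/mL tunicamycin as comparator. cDNA libraries were made from the cells, and Noxa, Puma and Trb3 transcripts were quantified by qRT-PCR.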
# UMSCC14A [8] = assay: Activation of unfolded protein response in human UMSCC14A cells assessed as increase of BiP/GRP78 expression at 40 uM after 6 to 12 hrs by qRT-PCR analysis; assay type: functional, cell-based
# MEF [9] = assay: Activation of unfolded protein response in Atf4-deficient mouse MEF assessed as effect on Puma expression at 40 uM after 6 hrs by qRT-PCR analysis; assay type: functional, cell-based; procedure, shortened: as §2
# MEF [10] = assay: Antiproliferative activity against Chop-deficient mouse MEF after 16 hrs by ATP-based luminescent proliferation assay; assay type: functional, cell-based
# Procedure, shortened: (§3)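 Atf4−/− and Chop−/− murine embryonic fibroblasts, each with wildtype littermate controls, were dosed across a concentration series for 16 h. Proliferation was read by ATP-based luminescence, and wildtype vs null was compared by two-way ANOVA (dose, interaction).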
# UMSCC14A [11] = assay: Activation of unfolded protein response in human UMSCC14A cells assessed as increase of GADD34 expression at 40 uM after 6 to 12 hrs by qRT-PCR analysis; assay type: functional, cell-based
# UMSCC1 [12] = assay: Activation of unfolded protein response in human UMSCC1 cells assessed as increase of ATF3 expression at 40 uM after 6 to 12 hrs by qRT-PCR analysis; assay type: functional, cell-based
# Procedure, shortened: (§4)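 UMSCC1 oral squamous carcinoma cells were treated for 6 or 12 h, and UPR marker transcripts were quantified by qRT-PCR.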
# UMSCC1 [13] = assay: Activation of unfolded protein response in human UMSCC1 cells assessed as increase of GADD34 expression at 40 uM after 6 to 12 hrs by qRT-PCR analysis; assay type: functional, cell-based; procedure, shortened: as §4
# UMSCC14A [14] = assay: Activation of unfolded protein response in human UMSCC14A cells assessed as increase of CHOP expression at 40 uM after 6 to 12 hrs by qRT-PCR analysis; assay type: functional, cell-based
# MEF [15] = assay: Antiproliferative activity against mouse MEF harboring eIF2-alpha (Ser51Ala) mutant after 16 hrs by ATP-based luminescent proliferation assay; assay type: functional, cell-based
# [16] = Activation of unfolded protein response in human UMSC23 cells assessed as increase of GADD34 expression at 40 uM after 6 to 12 hrs by qRT-PCR analysis; assay type: functional, cell-based
# UMSCC14A [17] = assay: Activation of unfolded protein response in human UMSCC14A cells assessed as increase of ATF3 expression at 40 uM after 6 to 12 hrs by qRT-PCR analysis; assay type: functional, cell-based
# MEF [18] = assay: Antiproliferative activity against Atf4-deficient mouse MEF after 16 hrs by ATP-based luminescent proliferation assay; assay type: functional, cell-based; procedure, shortened: as §3
# UMSCC1 [19] = assay: Activation of unfolded protein response in human UMSCC1 cells assessed as increase of spliced XBP1 expression at 40 uM after 6 to 12 hrs by qRT-PCR analysis; assay type: functional, cell-based; procedure, shortened: as §4
# [20] = Activation of unfolded protein response in human UMSC23 cells assessed as increase of BiP/GRP78 expression at 40 uM after 6 to 12 hrs by qRT-PCR analysis; assay type: functional, cell-based
# MEF [21] = assay: Activation of unfolded protein response in Atf4-deficient mouse MEF assessed as effect on Noxa expression at 40 uM after 6 hrs by qRT-PCR analysis; assay type: functional, cell-based; procedure, shortened: as §2
# [22] = Activation of unfolded protein response in human UMSC23 cells assessed as increase of CHOP expression at 40 uM after 6 to 12 hrs by qRT-PCR analysis; assay type: functional, cell-based
# [23] = Activation of unfolded protein response in human UMSC23 cells assessed as increase of spliced XBP1 expression at 40 uM after 6 to 12 hrs by qRT-PCR analysis; assay type: functional, cell-based
# UMSCC1 [24] = assay: Activation of unfolded protein response in human UMSCC1 cells assessed as increase of CHOP expression at 40 uM after 6 to 12 hrs by qRT-PCR analysis; assay type: functional, cell-based; procedure, shortened: as §4
# UMSCC1 [25] = assay: Activation of unfolded protein response in human UMSCC1 cells assessed as increase of BiP/GRP78 expression at 40 uM after 6 to 12 hrs by qRT-PCR analysis; assay type: functional, cell-based; procedure, shortened: as §4
SMILES,Activity (UMSCC14A [1]),Activity [2],Activity (UMSCC1 [3]),Activity [4],Activity (MEF [7]),Activity (MEF [9]),Activity (MEF [21]),also measured
COC(=O)N[C@H]1[C@@H](C)O[C@@H](O[C@H]2C/C=C(\C)[C@@H]3C=C[C@@H]4[C@@H](O[C@H]5C[C@@H](O[C@H]6C[C@@H](O)[C@@H](O[C@@H]7C[C@@H](O)[C@@H](OC)[C@H](C)O7)[C@H](C)O6)[C@@H](O)[C@H](C)O5)[C@@H](C)C[C@H](C)[C@H]4[C@]3(C)C(=O)C3=C(O)[C@@]4(C[C@@H](C)C(C)=C[C@H]4/C=C/2C)OC3=O)C[C@]1(C)[N+](=O)[O-],Active,Non-toxic,Active,Toxic,,,,
COC(=O)N[C@H]1[C@@H](C)O[C@@H](O[C@H]2C/C=C(\C)[C@@H]3C=C[C@@H]4[C@@H](O[C@H]5C[C@@H](O[C@H]6C[C@@H](O)[C@@H](O)[C@H](C)O6)[C@@H](O)[C@H](C)O5)[C@@H](C)C[C@H](C)[C@H]4[C@]3(C)C(=O)C3=C(O)[C@@]4(C[C@@H](C)C(C)=C[C@H]4/C=C/2C)OC3=O)C[C@]1(C)[N+](=O)[O-],Active,Non-toxic,Active,,inactive,inactive,inactive,Activity [5]: Active; Activity (UMSCC14A [6]): Active; Activity (UMSCC14A [8]): Active; Activity (MEF [10]): inactive; Activity (UMSCC14A [11]): Active; Activity (UMSCC1 [12]): Active; Activity (UMSCC1 [13]): Active; Activity (UMSCC14A [14]): Active; Activity (MEF [15]): inactive; Activity [16]: Active; Activity (UMSCC14A [17]): Active; Activity (MEF [18]): inactive; Activity (UMSCC1 [19]): Active; Activity [20]: Active; Activity [22]: Active; Activity [23]: Active; Activity (UMSCC1 [24]): Active; Activity (UMSCC1 [25]): Active
COC(=O)N[C@H]1[C@@H](C)O[C@@H](O[C@H]2C/C=C(\C)[C@@H]3C=C[C@@H]4[C@@H](O[C@H]5C[C@@H](O[C@H]6C[C@@H](O)[C@@H](O[C@@H]7C[C@@H](O)[C@@H](OC)[C@H](C)O7)[C@H](C)O6)[C@@H](O)[C@H](C)O5)[C@@H](C)C[C@H](C)[C@H]4[C@]3(C)C(=O)C3=C(O)[C@@]4(C[C@@H](C)C(CO)=C[C@H]4/C=C/2C)OC3=O)C[C@]1(C)O,Active,Non-toxic,Active,,,,,
COC(=O)N[C@H]1[C@@H](C)O[C@@H](O[C@H]2C/C=C(\C)[C@@H]3C=C[C@@H]4[C@@H](O[C@H]5C[C@@H](O[C@H]6C[C@@H](O)[C@@H](O[C@@H]7C[C@@H](O)[C@@H](OC)[C@H](C)O7)[C@H](C)O6)[C@@H](O)[C@H](C)O5)[C@@H](C)C[C@H](C)[C@H]4[C@]3(C)C(=O)C3=C(O)[C@@]4(C[C@@H](C)C(CO)=C[C@H]4/C=C/2C)OC3=O)C[C@]1(C)[N+](=O)[O-],Active,Non-toxic,Active,Toxic,inactive,inactive,inactive,

# — ChEMBL document CHEMBL3621187, “Novel Lobophorins Inhibit Oral Cancer Cell Growth and Induce Atf4- and Chop-Dependent Cell Death in Murine Fibroblasts” (ACS Med Chem Lett, 2015)
